Results pooled from the literature.
Target: Tyrosine-protein kinase receptor UFO (AXL, Homo sapiens, UniProt P30530)
One construct used (P30530 26-894): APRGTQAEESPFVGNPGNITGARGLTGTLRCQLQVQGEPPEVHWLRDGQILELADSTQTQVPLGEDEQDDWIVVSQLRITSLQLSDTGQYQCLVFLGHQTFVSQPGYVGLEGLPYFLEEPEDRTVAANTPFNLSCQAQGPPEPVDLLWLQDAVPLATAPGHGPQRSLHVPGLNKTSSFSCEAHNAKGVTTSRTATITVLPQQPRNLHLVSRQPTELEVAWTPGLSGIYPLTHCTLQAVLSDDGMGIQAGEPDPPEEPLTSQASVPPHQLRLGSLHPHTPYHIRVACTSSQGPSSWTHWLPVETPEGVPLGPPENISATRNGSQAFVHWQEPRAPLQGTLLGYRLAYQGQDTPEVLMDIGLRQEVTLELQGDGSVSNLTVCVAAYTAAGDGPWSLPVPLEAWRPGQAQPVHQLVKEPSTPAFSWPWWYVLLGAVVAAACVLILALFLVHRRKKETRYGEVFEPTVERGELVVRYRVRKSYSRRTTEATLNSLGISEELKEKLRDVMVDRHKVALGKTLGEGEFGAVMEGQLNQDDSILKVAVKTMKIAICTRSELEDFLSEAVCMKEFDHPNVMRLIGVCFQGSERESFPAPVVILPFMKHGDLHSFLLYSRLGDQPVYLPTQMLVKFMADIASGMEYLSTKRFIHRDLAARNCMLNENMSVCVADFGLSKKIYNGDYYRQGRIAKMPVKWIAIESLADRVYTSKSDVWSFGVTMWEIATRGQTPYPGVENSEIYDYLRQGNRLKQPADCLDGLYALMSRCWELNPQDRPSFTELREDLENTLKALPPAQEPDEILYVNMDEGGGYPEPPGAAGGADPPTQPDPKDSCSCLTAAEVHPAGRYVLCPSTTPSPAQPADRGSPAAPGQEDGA

`CS(=O)(=O)c1ccccc1Nc1nc(Nc2ccnc(CO)c2)ncc1Cl` has a remaining activity of 4.41% (enzyme activity; inhibitor; 1 µM).
The remaining binding of `C[C@]1(O)CCCN(c2nc(Nc3ccc(S(=O)(=O)N[C@H]4CC[C@H](CN5CCN(c6ccc(C7CCC(=O)NC7=O)cc6F)CC5)CC4)cc3F)ncc2C(F)(F)F)C1` (some centres unmarked) is reported as 40% (binding; competition with immobilised ligand; 1 µM).
`CNC(=O)c1ccccc1Nc1nc(Nc2ccc(CO)nc2)ncc1Cl` gave a remaining activity of 2.06% (enzyme activity; inhibitor; 1 µM).
With `Cc1ccc(NC(=O)c2ccnc(C(F)(F)F)c2)cc1-c1cc(OCCO)nc(N2CCOCC2)c1` the remaining binding was 90% (binding; competition with immobilised ligand; 1 µM).
`N#Cc1ccc(NC(=O)Nc2ccccc2)cc1` gave a remaining binding of 100% (cell-free assay; competition with immobilised ligand; 25 µM).
For `CNS(=O)(=O)c1ccc(Nc2ncc(C(F)(F)F)c(N3CCC[C@](C)(O)C3)n2)c(C)c1`, the remaining binding was 70% (binding; competition with immobilised ligand; 1 µM).
`CO[C@@H]1[C@H](N(C)C(=O)c2ccccc2)C[C@H]2O[C@]1(C)n1c3ccccc3c3c4c(c5c6ccccc6n2c5c31)C(=O)NC4` has an inhibition of 92% (enzyme activity; inhibitor; 1 µM).
`CCCCC(=O)Nc1ccc(-c2ccc3ncn(CCC)c(=O)c3c2)cn1` gave a remaining binding of 95% (binding; competition with immobilised ligand; 0.5 µM).
With `CNC(=O)c1ccccc1Nc1nc(Nc2ccc(CO)cc2)ncc1Cl` the remaining activity was 1.13% (enzyme activity; inhibitor; 1 µM).
The remaining binding of `C1=C/COCc2cc(ccc2OCCN2CCCC2)Nc2nccc(n2)-c2cccc(c2)COC/1` is reported as 38% (binding; 0.1 µM).
The remaining activity of `CS(=O)(=NC#N)c1ccccc1Nc1nc(Nc2ccc(CO)nc2)ncc1Cl` (centres unmarked) is reported as 14.9% (enzyme activity; inhibitor; 1 µM).
`CC#CC(=O)N1CCC[C@H]1c1nc(-c2ccc(C(=O)Nc3ccccn3)cc2)c2c(N)nccn12` gave an inhibition of 5% (enzyme activity; inhibitor; 1 µM).
With `COc1ccc2oc(-c3ccc4nc(N)oc4c3)c/c(=N\c3ccccc3NC(=O)CCN)c2c1` the remaining binding was 96% (binding; 1 µM).
The remaining binding of `COc1ccc2[nH]c3c4[nH]c5ccc(OC)cc5c4c4c(c3c2c1)C(=O)NC4=O` is reported as 30% (binding; competition with immobilised ligand; 1 µM).
